pIC50, pKi: −log10 of the molar value.
Columns and labels:
Leishmania donovani = test: In vitro growth inhibitory activity against Leishmania donovani amastigotes at 37 degrees C under a 5% CO2 atmosphere for 96 hours; type: functional, organism-based
Procedure, shortened: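 Mouse peritoneal macrophages in RPMI 1640 with 10% heat-inactivated FBS, infected after 24 h with L. donovani amastigotes at 3:1 (amastigote:macrophage). Free amastigotes washed out at 4 h. Next day, drug-containing medium added for 96 h at 37 °C, 5% CO2. Slides methanol-fixed and Giemsa-stained. Percentage of infected macrophages scored microscopically versus control; IC50 by linear regression. Twice independently, in duplicate.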

Plasmodium falciparum = test: In vitro inhibitory activity against Plasmodium falciparum as [3H]hypoxanthine (50 uL) incorporation at 37C; type: functional, organism-based
dUTP pyrophosphatase [1] = biological target: T1, dUTP pyrophosphatase (Plasmodium falciparum 3D7, UniProt Q8II92); test: Inhibitory constant against Plasmodium falciparum deoxyuridine 5'-triphosphate nucleotidohydrolase expressed in Escherichia coli BL21 (DE3) cells
T1 sequence (Q8II92 whole entry): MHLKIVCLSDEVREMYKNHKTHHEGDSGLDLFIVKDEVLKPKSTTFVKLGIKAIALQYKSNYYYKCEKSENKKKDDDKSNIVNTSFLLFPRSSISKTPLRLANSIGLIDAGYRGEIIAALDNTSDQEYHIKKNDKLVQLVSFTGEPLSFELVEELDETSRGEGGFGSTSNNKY
Procedure, shortened: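 Recombinant PfdUTPase expressed in E. coli BL21(DE3) and purified by phosphocellulose and gel filtration to ~96% purity. Continuous stopped-flow assay following proton release with cresol red/bicine (50:2000 µM, 573 nm). Mix: 30 nM enzyme, 50 µM dUTP, 5 mM MgCl2, 2.5 mM DTT, 1.25 mg/mL BSA, 100 mM KCl. KMapp from integrated Michaelis-Menten fits, plotted against [I] to give Ki.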

[2] = biological target: T2, dUTP pyrophosphatase (Plasmodium falciparum 3D7) (UniProt Q8II92); test: Selectivity index for Plasmodium falciparum deoxyuridine 5'-triphosphate nucleotidohydrolase defined as (Ki Human)/(Ki Plasmodium falciparum)
T2 sequence (whole entry): T1 sequence (Q8II92 whole entry)
Procedure, shortened: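 Ratio of human dUTPase Ki to P. falciparum dUTPase Ki. Both Ki values came from stopped-flow pH-indicator assays following dUTP hydrolysis, with Ki derived from the dependence of apparent KM on inhibitor concentration.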

[3] = tested on: Trypanosoma brucei rhodesiense; test: Inhibitory constant against Trypanosoma brucei rhodesiense upon incubation with the compound at 37 degrees C under a 5% CO2 atmosphere for 72 hours; type: functional, organism-based
Trypanosoma cruzi = test: In vitro growth inhibitory activity against Trypanosoma cruzi in rat L-6 cells upon incubation at 37 degrees C in 5% CO2 atmosphere for 4 days; type: functional, organism-based; conditions: L6, 96 h
Procedure, shortened: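 L-6 cells seeded at 2000 cells/well in RPMI 1640 with 10% FBS and 2 mM L-glutamine. After 24 h, 5000 T. cruzi Tulahuen C2C4 LacZ trypomastigotes added with serial drug dilutions, then 4 days at 37 °C, 5% CO2. CPRG/Nonidet substrate added and colour read at 540 nm after 2-4 h. IC50 from sigmoidal curve. Twice independently, in duplicate.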

dUTP pyrophosphatase [4] = biological target: T3, dUTP pyrophosphatase (Leishmania major, UniProt O15826); test: Inhibitory constant against Leishmania major deoxyuridine 5'-triphosphate nucleotidohydrolase
T3 sequence (O15826 whole entry): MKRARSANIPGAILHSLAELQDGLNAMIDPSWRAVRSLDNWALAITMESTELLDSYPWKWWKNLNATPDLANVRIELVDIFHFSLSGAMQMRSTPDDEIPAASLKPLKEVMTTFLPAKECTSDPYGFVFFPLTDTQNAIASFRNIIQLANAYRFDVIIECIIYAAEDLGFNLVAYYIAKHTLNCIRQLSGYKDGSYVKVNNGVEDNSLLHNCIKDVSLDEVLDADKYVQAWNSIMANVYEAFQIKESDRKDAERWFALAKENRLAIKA

[5] = biological target: T4, Deoxyuridine 5'-triphosphate nucleotidohydrolase, mitochondrial (Homo sapiens, UniProt P33316); test: Inhibitory constant against human deoxyuridine 5'-triphosphate nucleotidohydrolase expressed in Escherichia coli BL21 (DE3) cells
T4 sequence (P33316 whole entry): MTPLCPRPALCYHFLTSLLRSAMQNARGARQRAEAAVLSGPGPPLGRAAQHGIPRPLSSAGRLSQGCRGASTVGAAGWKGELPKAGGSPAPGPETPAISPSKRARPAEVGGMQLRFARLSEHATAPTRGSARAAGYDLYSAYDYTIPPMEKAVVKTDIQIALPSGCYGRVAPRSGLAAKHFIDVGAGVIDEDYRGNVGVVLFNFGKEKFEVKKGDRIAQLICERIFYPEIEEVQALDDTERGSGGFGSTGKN
Procedure, shortened: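 Human dUTPase expressed in E. coli BL21(DE3) and purified like the Plasmodium enzyme (phosphocellulose, then gel filtration). dUTP hydrolysis followed continuously by stopped-flow as pH-indicator absorbance (cresol red/bicine, 50:2000 µM, 573 nm). Apparent KM from integrated Michaelis-Menten fits at each inhibitor concentration; Ki from linear KMapp versus [I].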

L6 = test: In vitro cytotoxicity aganist rat skeletal myoblasts (L-6 cells) after 72 hours; type: functional, cell-based; conditions: L6, 72 h
Procedure, shortened: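 L-6 rat skeletal myoblasts seeded at 4 × 10^4 cells/mL in RPMI 1640 with 10% FBS and 2 mM L-glutamine. After 24 h, medium replaced with a serial drug dilution, then 72 h at 37 °C, 5% CO2. Alamar Blue added for a further 2-4 h. Fluorescence read at ex 536/em 588 nm. Run twice independently, in duplicate.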

Compound	pIC50 (Plasmodium falciparum)	pKi (dUTP pyrophosphatase [1])	SI [2]	pIC50 [3]	pIC50 (Trypanosoma cruzi)	pKi (dUTP pyrophosphatase [4])	pKi [5]	pIC50 (Leishmania donovani)	pIC50 (L6)
O=c1ccn(C2CC(F)C(CNC(c3ccccc3)(c3ccccc3)c3ccccc3)O2)c(=O)[nH]1 (stereo unspecified)	5.28	4.92	> 83	5.44	4.33	< 3.00	< 3.00	< 4.20	4.52
CC(C)(C)[Si](OCC1OC(n2ccc(=O)[nH]c2=O)CC1F)(c1ccccc1)c1ccccc1 (stereo unspecified)	5.06	4.05	9.1	4.54	4.49	< 3.00	3.09		4.80
O=c1ccn([C@H]2C[C@H](O)[C@@H](COC(c3ccccc3)(c3ccccc3)c3ccccc3)O2)c(=O)[nH]1			10	4.62	3.51	< 3.00	4.74	< 4.19	
O=c1ccn([C@H]2C[C@H](O)[C@@H](CO[Si](c3ccccc3)(c3ccccc3)c3ccccc3)O2)c(=O)[nH]1			325	4.82	4.15	< 3.00	3.04		
CC(C)(C)[Si](C)(C)OCC1C=CC(n2ccc(=O)[nH]c2=O)O1 (stereo unspecified)	4.29	5.00	5.6	4.14	3.96	< 3.00	4.25		
NS(=O)(=O)OCC1C=CC(n2ccc(=O)[nH]c2=O)O1 (stereo unspecified)	3.79	3.60	> 4	< 3.51	< 3.51	< 3.00	< 3.00		
O=c1ccn(C2CC(O)C(CNC(c3ccccc3)(c3ccccc3)c3ccccc3)O2)c(=O)[nH]1 (stereo unspecified)		6.70	230	4.32	4.36	3.52	4.34		4.36
CC(C)(C)[Si](C)(C)OC1CC(n2ccc(=O)[nH]c2=O)OC1CNC(c1ccccc1)(c1ccccc1)c1ccccc1 (stereo unspecified)	5.74	3.50	> 3	5.57	4.01	< 3.00	< 3.00		5.11
O=c1ccn(C2C=CC(COC(c3ccccc3)(c3ccccc3)c3ccccc3)O2)c(=O)[nH]1 (stereo unspecified)	< 4.96	5.72	83	4.26	4.36	3.10	3.80	< 4.18	
CCCCCCCCCCCCCCCC(=O)OCC1C=CC(n2ccc(=O)[nH]c2=O)O1 (stereo unspecified)	< 4.96	3.59	1.4	3.95	< 3.70	< 3.00	3.46	< 4.17	
O=c1ccn(C2C=CC(COP(=O)(Oc3ccccc3)Oc3ccccc3)O2)c(=O)[nH]1 (stereo unspecified)	4.27	4.00	> 10	4.17	< 3.69	< 3.00	< 3.00		
CC(C)(C)[Si](OCC1C=CC(n2ccc(=O)[nH]c2=O)O1)(c1ccccc1)c1ccccc1 (stereo unspecified)	5.52		> 833	4.26	4.48	3.75			4.17
O=c1ccn(C2CC(F)C(COC(c3ccccc3)(c3ccccc3)c3ccccc3)O2)c(=O)[nH]1 (stereo unspecified)	5.70	5.30	91	4.33	4.54	3.75	3.34		4.46
CC(C)(C)[Si](OC[C@H]1O[C@@H](n2ccc(=O)[nH]c2=O)C[C@@H]1O)(c1ccccc1)c1ccccc1	5.18		192	5.52	4.35	< 3.00	3.09		4.64

Second part, led by results:

pIC50 (Plasmodium falciparum)	pKi (dUTP pyrophosphatase [1])	SI [2]	pIC50 [3]	pIC50 (Trypanosoma cruzi)	pKi (dUTP pyrophosphatase [4])	pKi [5]	Compound	pIC50 (Leishmania donovani)	pIC50 (L6)
< 4.85	3.20	> 1.6	4.23	4.43	< 3.00		CC(C)(C)[Si](C)(C)OCC1OC(n2ccc(=O)[nH]c2=O)CC1F (stereo unspecified)	< 4.06	
< 4.82	3.57	> 3	3.93	< 3.57	< 3.00	< 3.00	O=C(OC[C@H]1O[C@@H](n2ccc(=O)[nH]c2=O)C[C@@H]1O)c1ccccc1	< 4.05	< 3.57
4.40	4.06	3.7	3.98	3.80	< 3.00	3.49	CC(C)(C)[Si](C)(C)O[C@H]1C[C@H](n2ccc(=O)[nH]c2=O)O[C@@H]1COS(N)(=O)=O	< 5.15	
4.70	3.33	> 2	4.05	< 3.71	3.50	< 3.00	NS(=O)(=O)NC(=O)OC[C@H]1O[C@@H](n2ccc(=O)[nH]c2=O)C[C@@H]1O	< 4.19	
4.11	3.49	> 3	4.39	< 3.65	< 3.00	< 3.00	CCOP(=O)(CC(=O)NCC1OC(n2ccc(=O)[nH]c2=O)CC1O)OCC (stereo unspecified)	4.54	
< 4.68			4.00	< 3.89			O=c1ccn([C@H]2C[C@H](F)[C@@H](CO)O2)c(=O)[nH]1	< 3.41	< 3.41
3.67	3.53	> 3	4.14	3.77	< 3.00	< 3.00	O=c1ccn([C@H]2C=C[C@@H](CO)O2)c(=O)[nH]1		
< 4.80	3.95	> 9	4.77	< 4.08	< 3.00	< 3.00	O=c1ccn(C2CC(O)C(CNCc3ccccc3)O2)c(=O)[nH]1 (stereo unspecified)		
< 4.89	3.64	> 4	5.10	4.24	< 3.00	< 3.00	CC(C)[Si](OC[C@H]1O[C@@H](n2ccc(=O)[nH]c2=O)C[C@@H]1O)(C(C)C)C(C)C		4.60
4.43	3.61	> 4	4.92	< 3.82	< 3.00	< 3.00	CC(C)(C)[Si](C)(C)O[C@H]1C[C@H](n2ccc(=O)[nH]c2=O)O[C@@H]1COC(=O)NS(N)(=O)=O	< 4.29	
< 4.89	3.37	> 2	< 3.64	< 3.64	< 3.00	< 3.00	O=C(NCC1OC(n2ccc(=O)[nH]c2=O)CC1O)C12CC3CC(CC(C3)C1)C2 (stereo unspecified)		
< 4.89	< 3.00		3.99	< 3.63	< 3.00	< 3.00	Cc1ccc(S(=O)(=O)NCC2OC(n3ccc(=O)[nH]c3=O)CC2O)cc1 (stereo unspecified)	< 4.10	< 3.63
